The source of these data is paper PMC5891194 (Cancer Science, 2018).

Data set [1] relates to HUVEC. Description: cells. It counts as cell-based. Conditions: Homo sapiens, 72 h, read-out: IC50 VEGF‐stimulated HUVEC proliferation.
In data set [2] the test system is CD31‐positive microvessels in SW620 tumor xenografts. In words: CD31 immunohistochemistry, microvessel density in SW620 xenograft tumors. It counts as in vivo, nude mice. The procedure, abridged:
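Nude mice (female Balb/cA-nude) bearing subcutaneous SW620 xenografts were dosed orally once daily for 14 days. Tumors were formalin-fixed and paraffin-embedded, and sections were stained for the endothelial marker CD31 with a rabbit anti-mouse antibody and an S-P immunodetection kit. Vessel density was derived from CD31 staining.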

For a further data set, the target named is PDGFRβ (Homo sapiens, UniProt P09619). In words: PDGF‐BB‐stimulated PDGFRβ phosphorylation in U‐87MG cells. It counts as cell-based. Conditions: PDGF‐BB 10 ng/mL.
The target in the next data set is c‐Src (Homo sapiens, UniProt P12931). In words: biochemical. It counts as biochemical.
Data set [3] concerns the target T1, VEGFR2 (Homo sapiens, UniProt P35968). Description: VEGF‐stimulated VEGFR2 phosphorylation in HUVEC. It counts as cell-based.
Data set [4] has as its target T1, VEGFR2. Description: Tyrosine kinase ELISA, VEGFR2. It counts as biochemical.
The conditions of data set [5]: once‐daily dose of 12 mg; cited from earlier work.
The target in a further data set is EGFR (Homo sapiens, UniProt P00533). Description: biochemical. The format is biochemical.
The target of the next data set is c‐Met (Homo sapiens, UniProt P08581). In words: Tyrosine kinase ELISA, c‐Met. The format is biochemical.
c‐Met, sequence (P08581 25-1390): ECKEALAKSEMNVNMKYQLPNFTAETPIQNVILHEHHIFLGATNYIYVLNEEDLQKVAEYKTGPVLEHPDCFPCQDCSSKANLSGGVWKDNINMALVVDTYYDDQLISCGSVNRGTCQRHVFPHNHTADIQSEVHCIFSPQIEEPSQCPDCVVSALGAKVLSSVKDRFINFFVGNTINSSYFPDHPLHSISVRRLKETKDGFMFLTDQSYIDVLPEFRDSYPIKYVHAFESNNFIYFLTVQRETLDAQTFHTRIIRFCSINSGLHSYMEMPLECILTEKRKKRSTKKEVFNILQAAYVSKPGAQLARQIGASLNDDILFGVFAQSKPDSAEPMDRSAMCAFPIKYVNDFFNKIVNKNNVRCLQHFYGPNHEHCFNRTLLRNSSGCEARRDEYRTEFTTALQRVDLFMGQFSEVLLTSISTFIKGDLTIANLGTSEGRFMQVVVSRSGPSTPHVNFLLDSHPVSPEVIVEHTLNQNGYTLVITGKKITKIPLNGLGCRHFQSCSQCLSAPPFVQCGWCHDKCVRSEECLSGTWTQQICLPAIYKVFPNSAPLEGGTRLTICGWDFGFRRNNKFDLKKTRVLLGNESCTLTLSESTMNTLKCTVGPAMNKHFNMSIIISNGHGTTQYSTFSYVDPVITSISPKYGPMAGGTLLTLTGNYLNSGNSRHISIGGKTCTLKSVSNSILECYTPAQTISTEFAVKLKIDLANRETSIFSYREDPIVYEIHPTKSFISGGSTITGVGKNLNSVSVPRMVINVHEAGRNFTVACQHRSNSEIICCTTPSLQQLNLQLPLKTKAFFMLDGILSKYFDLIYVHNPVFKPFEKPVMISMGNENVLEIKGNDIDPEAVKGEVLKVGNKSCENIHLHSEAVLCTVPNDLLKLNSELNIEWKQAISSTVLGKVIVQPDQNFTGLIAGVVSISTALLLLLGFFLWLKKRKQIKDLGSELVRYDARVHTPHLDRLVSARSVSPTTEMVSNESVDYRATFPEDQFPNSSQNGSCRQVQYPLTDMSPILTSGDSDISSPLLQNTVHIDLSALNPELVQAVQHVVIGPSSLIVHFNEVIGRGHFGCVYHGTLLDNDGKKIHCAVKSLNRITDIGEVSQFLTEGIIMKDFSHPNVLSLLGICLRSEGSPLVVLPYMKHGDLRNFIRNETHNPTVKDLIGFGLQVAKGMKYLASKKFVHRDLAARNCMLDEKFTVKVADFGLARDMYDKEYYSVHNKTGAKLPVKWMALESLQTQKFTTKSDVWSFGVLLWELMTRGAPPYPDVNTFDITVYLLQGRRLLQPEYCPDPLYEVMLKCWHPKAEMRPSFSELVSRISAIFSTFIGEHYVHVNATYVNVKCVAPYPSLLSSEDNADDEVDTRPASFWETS
For data set [6], the target named is T2, HER2 (Homo sapiens, UniProt P04626). In words: Constitutive HER2 signaling in BT‐474 cells. It counts as cell-based. Conditions: even at 1000 nmol/L.
T2 sequence (P04626 23-1255): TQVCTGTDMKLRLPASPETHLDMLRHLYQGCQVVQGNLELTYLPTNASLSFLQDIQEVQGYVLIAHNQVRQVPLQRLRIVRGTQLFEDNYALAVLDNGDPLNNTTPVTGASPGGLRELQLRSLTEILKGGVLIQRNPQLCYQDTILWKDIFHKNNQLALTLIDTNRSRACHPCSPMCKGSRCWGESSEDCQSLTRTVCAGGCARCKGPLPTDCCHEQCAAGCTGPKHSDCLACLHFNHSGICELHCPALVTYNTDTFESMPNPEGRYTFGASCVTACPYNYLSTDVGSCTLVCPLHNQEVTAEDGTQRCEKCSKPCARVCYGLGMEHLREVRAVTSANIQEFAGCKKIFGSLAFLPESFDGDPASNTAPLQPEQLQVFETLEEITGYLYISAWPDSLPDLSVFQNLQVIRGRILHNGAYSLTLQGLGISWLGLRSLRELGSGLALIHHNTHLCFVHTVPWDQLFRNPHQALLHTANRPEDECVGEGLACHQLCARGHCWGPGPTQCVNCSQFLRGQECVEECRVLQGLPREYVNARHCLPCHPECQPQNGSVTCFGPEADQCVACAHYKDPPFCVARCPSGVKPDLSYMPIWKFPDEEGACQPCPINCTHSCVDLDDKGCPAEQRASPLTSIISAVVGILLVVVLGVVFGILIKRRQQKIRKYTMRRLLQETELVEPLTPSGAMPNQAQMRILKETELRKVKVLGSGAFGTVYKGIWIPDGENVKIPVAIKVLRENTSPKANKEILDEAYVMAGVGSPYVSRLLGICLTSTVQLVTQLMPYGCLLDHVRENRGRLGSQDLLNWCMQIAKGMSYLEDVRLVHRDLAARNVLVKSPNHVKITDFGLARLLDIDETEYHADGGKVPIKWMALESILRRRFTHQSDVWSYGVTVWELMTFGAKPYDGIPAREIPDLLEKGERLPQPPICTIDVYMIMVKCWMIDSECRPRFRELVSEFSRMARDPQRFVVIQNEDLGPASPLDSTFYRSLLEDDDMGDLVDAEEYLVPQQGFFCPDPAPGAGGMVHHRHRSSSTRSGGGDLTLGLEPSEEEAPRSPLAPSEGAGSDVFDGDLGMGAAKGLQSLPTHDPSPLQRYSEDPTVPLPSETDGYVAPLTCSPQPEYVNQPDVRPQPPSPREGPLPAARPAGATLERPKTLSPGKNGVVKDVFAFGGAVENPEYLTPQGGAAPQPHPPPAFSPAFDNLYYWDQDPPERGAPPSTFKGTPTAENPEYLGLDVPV
The target in data set [7] is T2, HER2. Description: Tyrosine kinase ELISA, HER2. The format is biochemical. (ELISA stands for enzyme-linked immunosorbent assay.)
In data set [8] the target is T3, c‐Kit (Homo sapiens, UniProt P10721). In words: SCF‐1‐stimulated c‐Kit phosphorylation in Mo7e cells. Conditions: SCF‐1 2.5 ng/mL. It counts as cell-based.
T3 sequence (P10721 26-976): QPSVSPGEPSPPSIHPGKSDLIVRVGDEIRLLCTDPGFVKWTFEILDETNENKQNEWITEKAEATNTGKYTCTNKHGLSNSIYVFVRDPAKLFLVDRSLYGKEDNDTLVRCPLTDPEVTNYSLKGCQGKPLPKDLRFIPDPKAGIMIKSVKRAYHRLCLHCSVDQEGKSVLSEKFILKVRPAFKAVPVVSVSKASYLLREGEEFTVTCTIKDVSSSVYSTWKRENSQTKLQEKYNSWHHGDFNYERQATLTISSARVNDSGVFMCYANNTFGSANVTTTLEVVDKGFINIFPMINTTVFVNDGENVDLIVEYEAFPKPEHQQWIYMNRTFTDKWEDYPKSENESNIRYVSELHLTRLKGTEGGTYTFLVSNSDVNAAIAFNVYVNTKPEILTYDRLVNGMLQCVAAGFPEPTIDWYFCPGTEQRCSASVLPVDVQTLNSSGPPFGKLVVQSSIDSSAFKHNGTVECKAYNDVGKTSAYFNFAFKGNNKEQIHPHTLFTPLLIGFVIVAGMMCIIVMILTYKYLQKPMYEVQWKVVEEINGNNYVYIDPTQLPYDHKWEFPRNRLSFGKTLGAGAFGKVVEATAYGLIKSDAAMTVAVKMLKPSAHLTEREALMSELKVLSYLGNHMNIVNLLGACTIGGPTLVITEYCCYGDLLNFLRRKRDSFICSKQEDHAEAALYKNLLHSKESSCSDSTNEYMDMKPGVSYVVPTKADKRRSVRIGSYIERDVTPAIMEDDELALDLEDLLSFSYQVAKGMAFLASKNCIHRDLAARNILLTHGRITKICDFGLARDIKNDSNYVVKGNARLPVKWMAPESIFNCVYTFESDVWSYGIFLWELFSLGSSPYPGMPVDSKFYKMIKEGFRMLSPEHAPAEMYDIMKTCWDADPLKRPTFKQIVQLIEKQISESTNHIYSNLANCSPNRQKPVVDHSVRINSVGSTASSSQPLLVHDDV
The subject of the next data set is rat aortic rings. In words: Rat aortic ring assay. The format is cell-based. Conditions: 100 nmol/L, VEGF 50 ng/mL, 7 days. The procedure, abridged:
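Thoracic aortas from 6-week-old male Sprague-Dawley rats were cut into 1-mm rings, embedded in Matrigel and held 1 h at 37°C. M199 containing VEGF-A (50 ng/mL) plus drug was added. After 7 days, sprouting microvessels were counted in 5 random fields.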

Another data set has as its target VEGFR1 (Homo sapiens, UniProt P17948). In words: Tyrosine kinase ELISA, VEGFR1. The format is biochemical.
Another data set has as its system panel of tumor cells. Description: FBS‐stimulated tumor cell proliferation. The format is cell-based, human. The procedure, abridged:
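Tumor lines were grown in 10% FBS and treated with serial drug dilutions for 72 h, with sulforhodamine B readout. IC50 was obtained by curve fitting (mean ± SD, 3 independent experiments).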

Data set [9] has as its system HUVEC. Description: HUVEC tube‐formation assay on Matrigel. The format is cell-based, human. Conditions: 100 nmol/L, 20% FBS, 6 h. The procedure, abridged:
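Matrigel was set at 37°C for 30 min. HUVEC (1 × 10^5/mL) in M199 with 20% FBS and drug were then plated onto it. After 6 h, capillary tube formation was imaged at high magnification.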

Data set [10] deals with HUVEC. In words: cells. The format is cell-based. Conditions: Homo sapiens, 8 h, read-out: IC50 HUVEC migration in response to VEGF.
For another data set, the target named is VEGFR3 (Homo sapiens, UniProt P35916). In words: Tyrosine kinase ELISA, VEGFR3. It counts as biochemical.
The target in data set [11] is T3, c‐Kit. Description: Tyrosine kinase ELISA, c‐Kit. It counts as biochemical.
In data set [12] the test system is HUVEC. Description: FBS‐stimulated HUVEC proliferation. It counts as cell-based. Conditions: Homo sapiens, 72 h, read-out: IC50 FBS‐stimulated HUVEC proliferation. The procedure, abridged:
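HUVEC were isolated from umbilical cord veins and maintained in M199 with 20% FBS plus endothelial cell growth supplement. Cells were exposed to serial drug dilutions with 20% FBS for 72 h. Viability was measured by sulforhodamine B, and IC50 was obtained by curve fitting. Values are mean ± SD of 3 independent experiments.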

The test system of another data set is SW620 tumor xenografts. Description: SW620 tumor xenograft in nude mice. It counts as in vivo. A digest of the protocol:
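Female Balb/cA-nude mice, 5–6 weeks old, received cells subcutaneously in the left axilla and were randomized at 100–200 mm3 tumor volume. Dosing was oral, daily for 18 d (vehicle n = 12, treated n = 6). Tumor volume, calculated as (length × width²)/2, and bodyweight were measured twice weekly. TGI was calculated from treatment start against vehicle. Data are mean ± SEM; Student's t test.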

T1 sequence (P35968 20-1356): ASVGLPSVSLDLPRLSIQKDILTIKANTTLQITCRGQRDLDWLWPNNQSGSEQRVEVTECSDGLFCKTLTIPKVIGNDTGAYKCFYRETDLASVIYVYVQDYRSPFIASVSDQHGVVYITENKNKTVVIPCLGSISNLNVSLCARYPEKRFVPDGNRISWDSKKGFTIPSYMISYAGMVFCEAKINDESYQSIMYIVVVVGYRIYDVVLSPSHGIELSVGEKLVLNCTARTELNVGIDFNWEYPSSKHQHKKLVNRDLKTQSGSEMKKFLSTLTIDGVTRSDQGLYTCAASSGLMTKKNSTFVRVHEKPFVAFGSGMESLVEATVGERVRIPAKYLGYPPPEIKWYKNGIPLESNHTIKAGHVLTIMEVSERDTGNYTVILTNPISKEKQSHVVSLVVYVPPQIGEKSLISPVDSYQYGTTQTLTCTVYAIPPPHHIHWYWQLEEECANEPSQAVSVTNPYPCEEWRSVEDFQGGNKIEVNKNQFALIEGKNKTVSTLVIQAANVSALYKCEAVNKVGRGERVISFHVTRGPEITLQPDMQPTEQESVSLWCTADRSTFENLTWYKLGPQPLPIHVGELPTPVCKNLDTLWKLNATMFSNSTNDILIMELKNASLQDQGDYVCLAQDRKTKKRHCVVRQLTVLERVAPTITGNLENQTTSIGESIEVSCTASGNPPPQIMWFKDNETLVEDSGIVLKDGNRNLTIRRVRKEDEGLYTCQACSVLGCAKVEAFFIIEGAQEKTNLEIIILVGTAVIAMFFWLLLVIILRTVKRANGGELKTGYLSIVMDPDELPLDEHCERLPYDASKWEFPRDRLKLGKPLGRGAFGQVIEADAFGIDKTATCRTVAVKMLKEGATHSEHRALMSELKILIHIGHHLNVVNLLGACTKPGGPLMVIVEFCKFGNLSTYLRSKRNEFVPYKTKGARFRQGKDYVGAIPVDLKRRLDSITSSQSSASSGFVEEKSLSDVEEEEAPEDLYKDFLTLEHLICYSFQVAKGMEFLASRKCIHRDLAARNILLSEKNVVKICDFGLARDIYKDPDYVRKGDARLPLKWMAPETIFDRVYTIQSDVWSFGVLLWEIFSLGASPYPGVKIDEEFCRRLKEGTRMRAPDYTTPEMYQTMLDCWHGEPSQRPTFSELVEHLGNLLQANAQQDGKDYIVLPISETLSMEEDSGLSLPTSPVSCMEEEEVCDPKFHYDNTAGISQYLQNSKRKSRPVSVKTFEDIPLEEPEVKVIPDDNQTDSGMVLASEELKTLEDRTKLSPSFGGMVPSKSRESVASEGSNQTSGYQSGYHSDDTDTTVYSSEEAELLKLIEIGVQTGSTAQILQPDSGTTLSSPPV

Take `CNC(=O)c1cc(Oc2ccc(NC(=O)Nc3ccc(Cl)c(C(F)(F)F)c3)cc2)ccn1` [Sorafenib]: the IC50 in the data set with HUVEC [1] is 195 nM.

Turning to `CCN(CC)CCNC(=O)c1c(C)[nH]c(/C=C2\C(=O)Nc3ccc(F)cc32)c1C` [Sunitinib, reference compound], the IC50 with HUVEC [1] turned out to be 18.5 nM. Moreover, in data set [2] (50 mg/kg oral daily), the “inhibition rate of CD31‐positive microvessels (microvessel density)” value came out at 63.6%.

As for `COc1cc2c(Oc3ccc4[nH]c(C)cc4c3F)ccnc2cc1OCC1(N)CC1.Cl.Cl` [Anlotinib, 1‐[[[4‐(4‐fluoro‐2‐methyl‐1H‐indol‐5‐yloxy)‐6‐methoxyquinolin‐7‐Yl]oxy]methyl]cyclopropanamine dihydrochloride], on PDGFRβ, the “PDGF‐BB‐stimulated phosphorylation of PDGFRβ, AKT and ERK” value is “inhibited”. Further, the IC50 is greater than 2000 nM on c‐Src; 0.2 nM in the data set with HUVEC [1]; less than 1 nM on VEGFR2 [4] (IC50 VEGFR2 kinase, ELISA, recombinant tyrosine kinase, mean ± SD (n = 3)); greater than 2000 nM at EGFR; greater than 2000 nM at c‐Met; greater than 2000 nM against HER2 [7]. Further, the IC50 at VEGFR1 was 26.9 ± 7.7 nM; in the data set on panel of tumor cells (Homo sapiens, 72 h, read-out: IC50 FBS‐stimulated tumor cell proliferation), 3000 to 12500 nM; in the data set with HUVEC [10] it was 0.1 nM; against VEGFR3, 0.7 ± 0.1 nM; at c‐Kit [11], 14.8 ± 2.5 nM; in the data set with HUVEC [12], 2000 nM. The “effect on c‐Src kinase activity” value on c‐Src (at 2000 nmol/L) is given as “little effect”. The “VEGF‐stimulated ERK1/2 phosphorylation” value at VEGFR2 [3] is given as “inhibited”. Further, the “effect on VEGF‐stimulated VEGFR2 phosphorylation” value on VEGFR2 [3] (0.1 nmol/L) is “clear inhibitory effect”. Further, at VEGFR2 [3] ([…] treatment, VEGF 20 ng/mL 10 min), the “IC50, VEGF‐stimulated intracellular phosphorylation of VEGFR2” value was “subnanomolar”. In addition, the “inhibition rate of CD31‐positive microvessels (microvessel density)” value in data set [2] (0.75 mg/kg oral daily) stood at 48.9%; in data set [2] (3 mg/kg oral daily), 91.2%; in data set [2] ([…] oral daily), 76.3%. Also, at VEGFR2 [4], the “potency relative to sunitinib for inhibition of VEGF2/3” value is reported as 20 fold. In data set [5], the “circulation time in clinical trials” value was “long circulation time”. Also, the “toxicity in clinical trials” value in data set [5] was “manageable toxicity”. Also, the “effect on EGFR kinase activity” value at EGFR (at 2000 nmol/L) is “little effect”. On c‐Met (at 2000 nmol/L), the “effect on c‐Met kinase activity” value is “little effect”. Also, the “constitutive HER2 signaling” value on HER2 [6] is “nor the constitutive HER2 signaling in BT‐474 cells was affected”. Moreover, the “effect on HER2 kinase activity” value at HER2 [7] (at 2000 nmol/L) is listed as “little effect”. For the same compound, the “SCF‐1‐stimulated phosphorylation of c‐Kit, AKT and ERK” value at c‐Kit [8] is “inhibited”. Moreover, the “budding of the aortic ring” value in the data set with rat aortic rings was “near complete inhibition”. In the data set with panel of tumor cells (greater than HUVEC value), the “tumor cell IC50 relative to IC50 for VEGF‐stimulated HUVEC proliferation” value is “more than 10 000 fold”. Further, the HUVEC tube formation entry in the data set on HUVEC [9] is given as “few enclosed tubes were detected”. Further, the “%TGI” value in the data set on SW620 tumor xenografts (SW620 (colon), 3 mg/kg p.o. daily, 18 d, 3 mg/kg) came out at 83%. The “effect on bodyweight in mice” value with SW620 tumor xenografts (SW620 xenograft, all groups, during the course of the experiment) is reported as “little effect on bodyweight”.
